Screens: PubChem, several laboratories
VIM-2 inhibitor: VIM-2 metallo-beta-lactamase inhibitors, primary screen, biochemical, epi-absorbance readout, Pseudomonas aeruginosa enzyme; purified VIM-2, nitrocefin hydrolysis, epi-absorbance fluorescence; inhibition, % at 5.6 µM; actives 0.89% (n = 290,000); AID 1527, 2009;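 active = inhibition above the mean of all tested compounds plus 3 SD, cutoff set per screening run, cut at about 7.5% in these data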;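 note: red hydrolysis product quenches plate fluorescence so inhibitors raise well fluorescence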
697 NFkB inh: inhibitors of PMA/ionomycin-induced NF-kB reporter, 697 cells, primary screen, B-cell NF-kB inhibitor project, cell-based, luminescence, uHTS; inhibition, % at 4 µM; AID 435022, 2010; actives 0.33% (n = 330,000); 697 B-cell NF-kB luciferase reporter, 16 h; in the data active = inhibition above about 35%
IMP-1 inh: IMP-1 metallo-beta-lactamase inhibitors, primary screen, biochemical, epi-absorbance readout, Pseudomonas aeruginosa enzyme; purified IMP-1, nitrocefin hydrolysis, epi-absorbance fluorescence; metallo-beta-lactamase IMP-1 (Pseudomonas aeruginosa); inhibition, % at 5.6 µM; actives 0.45% (n = 290,000); AID 1556, 2009;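 active = inhibition above the mean plus 3 SD of all compounds in the same screening run, cut at about 4.5% in these data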
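Assay system: purified IMP-1; Quantity: IMP-1 0.2 nM before substrate addition; Medium: HEPES buffer pH 7.1 with ZnSO4 and Brij 35; Incubation: 15 min enzyme–compound preincubation, then 25 min nitrocefin reaction, 25 °C; Signal: fluorescence quenching readout, ex 480/em 530 nm; Controls: DMSO with and without IMP-1; Repeats: singlicate testing.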
Jurkat NFkB inh: inhibitors of induced NF-kB luciferase reporter, primary screen, TCR NF-kB activation inhibitor project, cell-based, luminescence, uHTS | inhibition, % at 4 µM | actives 0.53% (n = 330,000) | Jurkat, PMA/ionomycin-induced NF-kB luciferase reporter; in the data active = inhibition above about 50%
aSyn 5UTR inh: MLPCN primary screen, SNCA 5' untranslated region. alpha-synuclein 5'UTR reporter, inhibitor activity. inhibition, % (tested at 7.5 µM). actives 0.82% (n = 300,000); in the data active = inhibition above about 60%;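 note: H4 neuroglioblastoma cells stably carrying SNCA 5'UTR luciferase fusion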
Mdm2 MdmX PPI: inhibitors of human Mdm2-MdmX association, primary screen, cell-based, luminescence, split luciferase, SaOS-2, uHTS | SaOS-2 split-luciferase Mdm2/MdmX complementation | inhibition, % at 8 µM | actives 3% (n = 330,000) | AID 485346, 2010;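 active = inhibition of at least 50% at 8 µM in the primary screen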
Target sequence (O15151 whole entry, looked up): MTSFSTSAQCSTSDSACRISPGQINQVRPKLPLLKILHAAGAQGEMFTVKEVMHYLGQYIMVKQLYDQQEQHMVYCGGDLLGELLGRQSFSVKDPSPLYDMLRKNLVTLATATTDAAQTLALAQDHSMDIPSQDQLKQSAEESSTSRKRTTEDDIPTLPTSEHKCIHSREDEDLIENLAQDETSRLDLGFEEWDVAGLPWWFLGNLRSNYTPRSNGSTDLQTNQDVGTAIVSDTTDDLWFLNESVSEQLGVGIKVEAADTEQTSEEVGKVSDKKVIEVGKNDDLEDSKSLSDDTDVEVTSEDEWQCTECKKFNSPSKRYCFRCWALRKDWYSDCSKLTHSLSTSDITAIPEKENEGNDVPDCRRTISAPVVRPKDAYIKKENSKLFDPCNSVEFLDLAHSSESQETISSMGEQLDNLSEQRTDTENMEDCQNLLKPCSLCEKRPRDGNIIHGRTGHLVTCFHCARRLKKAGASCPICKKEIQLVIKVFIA
Target sequence (Q00987 whole entry, looked up): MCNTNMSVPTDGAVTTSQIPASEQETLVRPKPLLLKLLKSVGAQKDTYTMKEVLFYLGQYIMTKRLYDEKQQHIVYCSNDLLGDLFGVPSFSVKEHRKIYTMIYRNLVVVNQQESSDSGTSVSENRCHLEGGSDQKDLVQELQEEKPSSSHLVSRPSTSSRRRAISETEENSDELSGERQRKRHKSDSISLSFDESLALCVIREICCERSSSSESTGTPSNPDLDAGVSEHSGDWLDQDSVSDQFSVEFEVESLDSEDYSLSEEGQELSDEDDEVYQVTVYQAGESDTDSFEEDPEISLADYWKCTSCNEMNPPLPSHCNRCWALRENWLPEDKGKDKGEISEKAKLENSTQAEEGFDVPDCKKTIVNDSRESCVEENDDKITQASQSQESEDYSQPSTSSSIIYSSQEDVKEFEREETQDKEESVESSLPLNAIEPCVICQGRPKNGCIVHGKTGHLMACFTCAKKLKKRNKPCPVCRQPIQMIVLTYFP
Mdm2 MdmX conf: Mdm2-MdmX complex disruptors, retested hits, confirmation, luminescence, single concentration | shares compounds with Mdm2 MdmX PPI | Mdm2-MdmX binding, luminescent assay | inhibition, % at 8 µM | actives 55% (n = 10,000) | AID 489028, 2010; in the data active = inhibition above about 40%
FLuc counter: full-length luciferase signal inhibition, confirmation, counter-screen for Mdm2/MdmX interaction inhibitor project, cell-based, single concentration, SaOS-2. shares compounds with Mdm2 MdmX PPI. SaOS-2 full-length luciferase counterscreen, luminescence. inhibition, % at 8 µM. actives 77% (n = 6,200). AID 504607, 2011;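 active = mean inhibition at 8 µM reaching about 37%, which flags the compound as non-specific, limit read from the data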;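 note: p53-null SaOS-2 cells with luciferase driven by a doxycycline-inducible promoter; compound on cells about two nights before reading with doxycycline added after day one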
Large screens that a line does not name were inactive (follow-up assays come after a bar, where shown). Hits are enriched below; roughly 4.7% of the tested compounds scored in any of these assays.

Cc1ccc(S(=O)(=O)N(C)c2ccc3sc(C)nc3c2)cc1	none
CN1Cc2c(N3CCOCC3)nc3sc(C(=O)c4ccc(Br)cc4)c(N)c3c2CC1(C)C	aSyn 5UTR inh 105, Mdm2 MdmX PPI 91 | Mdm2 MdmX conf 61 | FLuc counter 84
O=C1N=C2SCCN2/C1=C\c1ccc(Cl)cc1	Mdm2 MdmX PPI 52 | Mdm2 MdmX conf inactive
CC1CCCCN1S(=O)(=O)c1ccc(S(=O)(=O)N2CCN(c3ccccc3)CC2)cc1 (configuration not stated)	Mdm2 MdmX PPI 57 | Mdm2 MdmX conf inactive
Cc1ccc(S(=O)(=O)N2CCOCC2)cc1C(=O)Nc1ccccc1F	none
CC(C)OC(=O)c1cc2c(ccn2C)n1CC(=O)N(Cc1ccccc1)c1ccccc1	Mdm2 MdmX PPI 86 | Mdm2 MdmX conf 54 | FLuc counter 65
COc1ccccc1/C=C/C1(C(=O)NC2CCCC2)CC(=O)N1c1ccc(F)cc1 (configuration not stated)	Mdm2 MdmX PPI 70 | Mdm2 MdmX conf 89 | FLuc counter 49
Cc1cc[n+](CC[n+]2ccc(C)cc2)cc1	none (no result: VIM-2 inhibitor, IMP-1 inh)
CC(=O)Nc1ccc(S(=O)(=O)NCCC(=O)OCc2csc(CC(=O)Nc3ccccc3C)n2)cc1	Mdm2 MdmX PPI 51 (no result: VIM-2 inhibitor, IMP-1 inh) | Mdm2 MdmX conf inactive
O=c1c2[nH]c3ccccc3c2ncn1CCCn1ccnc1	none
Cc1ccc2[nH]c(=O)c3cc(C(=O)N(CCCOC(C)C)Cc4ccco4)sc3c2c1	VIM-2 inhibitor 8.1, Mdm2 MdmX PPI 69 | Mdm2 MdmX conf inactive
COc1ccc(NC(=O)c2cc(-c3cc(Cl)ccc3O)n[nH]2)c(OC)c1	Mdm2 MdmX PPI 69 | Mdm2 MdmX conf inactive
COc1ccccc1OCc1nn[nH]n1	none
Cc1ccc(S(=O)(=O)N(C)CC(=O)NCCCn2ccnc2)cc1	none
NC1=NC(=Nc2ccc(Cl)cc2)c2ccccc21	Mdm2 MdmX PPI 55 | Mdm2 MdmX conf inactive
CCCOc1ccc(C(=O)CCC(=O)OCC(=O)Nc2cc(C)on2)cc1	none (no result: 697 NFkB inh, Jurkat NFkB inh, aSyn 5UTR inh, Mdm2 MdmX PPI)
CCOC(=O)C1=C(C)NC(=S)N(C(C)=O)C1c1ccc(OC)c(OC)c1 (configuration not stated)	Mdm2 MdmX PPI 56.5 | Mdm2 MdmX conf inactive
CCn1c(SCC(=O)Nc2cc(C)on2)nc2sc3c(c2c1=O)CCCC3	Mdm2 MdmX PPI 76 | Mdm2 MdmX conf 54 | FLuc counter inactive
O=C(Cn1cnc2c(oc3nc4c(cc32)CCCC4)c1=O)Nc1cccc(Cl)c1	aSyn 5UTR inh 66, Mdm2 MdmX PPI 57 | Mdm2 MdmX conf inactive
O=C(NCC1COc2ccccc2O1)c1ccc(F)c(S(=O)(=O)N2CCOCC2)c1 (configuration not stated)	none (no result: VIM-2 inhibitor, IMP-1 inh, aSyn 5UTR inh)
Oc1ccc(NC(=S)N=Nc2c(O)[nH]c3ccc(Br)cc23)cc1	Mdm2 MdmX PPI 69.8 | Mdm2 MdmX conf 73.5 | FLuc counter 42.4
CCCCN1C(=O)C(O)(CC(=O)c2ccco2)c2cc(Br)ccc21 (configuration not stated)	Mdm2 MdmX PPI 65 | Mdm2 MdmX conf 51 | FLuc counter 75
CCC(=O)NC(c1cc(Cl)c2cccnc2c1O)C(C)C (configuration not stated)	Mdm2 MdmX PPI 53 (no result: VIM-2 inhibitor, IMP-1 inh, aSyn 5UTR inh) | Mdm2 MdmX conf 53 | FLuc counter inactive
O=S(=O)(NCC(c1cccnc1)N1CCc2ccccc2C1)c1ccccc1 (configuration not stated)	none
COc1ccc2oc(-c3ccc(NC(=O)c4ccc(N5CCOCC5)c([N+](=O)[O-])c4)cc3)nc2c1	Mdm2 MdmX PPI 56 | Mdm2 MdmX conf inactive
Oc1ccc(Br)cc1-c1nc2cnccn2c1NC1CCCCC1	none
C/C(=N\NC(=O)c1cc(C)nc2ccccc12)c1ccncc1	none
COc1ccc(CN(CCC(c2ccccc2)c2ccc(OC(C)C)cc2)C(=O)CCl)cc1OC (configuration not stated)	Mdm2 MdmX PPI 101 | Mdm2 MdmX conf 85 | FLuc counter 55
COc1ccccc1NC(=O)c1cc2c(CO)cnc(C)c2oc1=Nc1cccc(C(N)=O)c1	Mdm2 MdmX PPI 79 | Mdm2 MdmX conf 41 | FLuc counter 90
Cc1ccc(Nc2nnc(SCC(=O)c3c(N)n(C4CC4)c(=O)[nH]c3=O)s2)cc1C	Mdm2 MdmX PPI 70.5 (no result: VIM-2 inhibitor, IMP-1 inh, aSyn 5UTR inh) | Mdm2 MdmX conf inactive
COC(=O)[C@H](CCSC)NC(=O)Nc1ccc(S(N)(=O)=O)cc1	none
CCOC(=O)CCC(=O)Nc1ccc(S(=O)(=O)Nc2cc(OC)nc(OC)n2)cc1	none
CCOc1ccc(C2NCCc3cc(OC)c(OC)cc32)cc1OC (configuration not stated)	none
COCC(=O)N(C)c1nnc(-c2ccccn2)s1	none
c1ccc2c(NCCCN3CCOCC3)c3ccccc3nc2c1	Mdm2 MdmX PPI 85 (no result: aSyn 5UTR inh) | Mdm2 MdmX conf 79 | FLuc counter inactive
CN1CCN(C(=O)c2ccc(NS(=O)(=O)c3cccc([N+](=O)[O-])c3)cc2)CC1	none (no result: VIM-2 inhibitor, IMP-1 inh, aSyn 5UTR inh)
Cc1cc(C)nc(/N=C(\N)Nc2ccc(-c3ccccc3)cc2)n1	Mdm2 MdmX PPI 52 | Mdm2 MdmX conf inactive
CCOC(=O)c1cnc(-n2nc(C)cc2C)nc1NC(C)c1ccccc1 (configuration not stated)	none
Cc1ccc(Sc2c(C=O)c3ccccc3n2C)cc1	Mdm2 MdmX PPI 81 | Mdm2 MdmX conf 71 | FLuc counter 53
COc1ccc2[nH]c(=O)cc(C(=O)O)c2c1	none
N/C(Cc1ccc([N+](=O)[O-])cc1)=N\OC(=O)C(c1ccccc1)c1ccccc1	Mdm2 MdmX PPI 70 | Mdm2 MdmX conf 50 | FLuc counter 79
Cc1ccc(S(=O)(=O)NCC(=O)OCC(=O)N(CCC#N)c2ccccc2)cc1	none (no result: VIM-2 inhibitor, IMP-1 inh, aSyn 5UTR inh)
c1ccc(C(c2nnnn2C2CCCC2)N2CCCCCC2)nc1 (configuration not stated)	none
